STEP inh = STEP phosphatase inhibitors, primary screen, biochemical, fluorescence intensity, uHTS; Tyrosine-protein phosphatase non-receptor type 5 (Homo sapiens), P54829; recombinant STEP, OMFP fluorogenic substrate; inhibition, % at 20 µM; 360,000 tested, 0.25% active; AID 588621, 2011;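 active means inhibition at 20 µM, scaled per plate between control wells, above about 37%, limit read from the data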
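material = STEP tyrosine phosphatase | reagent = fluorogenic phosphatase substrate OMFP at 25 µM final | doses = single compound dose of 20 µM, 1% DMSO final | schedule = 20 min reaction, room temperature, in the dark | measured by = fluorescence, 480/540 nm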
SUMO1-SIM PPI = modulators of SUMO1 protein-protein interactions, primary screen, biochemical, uHTS; SUMO1 binding to a labelled peptide, TR-FRET, 1 h; inhibition, % at 20 µM; 360,000 tested, 0.33% active; AID 602429, 2012; in the data active means inhibition above about 37%
Target sequence (P63165 whole entry, looked up): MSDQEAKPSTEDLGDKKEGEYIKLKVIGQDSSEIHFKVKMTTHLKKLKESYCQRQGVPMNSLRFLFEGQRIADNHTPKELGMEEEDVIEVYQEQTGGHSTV
Scp1 inh = Scp-1 phosphatase inhibitors, primary screen, biochemical, colorimetric, uHTS. Recombinant Scp1, phosphopeptide, malachite green phosphate absorbance. AID 493091, 2011. inhibition, % at 20 µM. Carboxy-terminal domain RNA polymerase II polypeptide A small phosphatase 1 (Homo …. 340,000 tested, 0.88% active;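 active means inhibition above about 50% at 20 µM, limit read from the data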
Target sequence (Q9GZU7 76-261 limits assumed): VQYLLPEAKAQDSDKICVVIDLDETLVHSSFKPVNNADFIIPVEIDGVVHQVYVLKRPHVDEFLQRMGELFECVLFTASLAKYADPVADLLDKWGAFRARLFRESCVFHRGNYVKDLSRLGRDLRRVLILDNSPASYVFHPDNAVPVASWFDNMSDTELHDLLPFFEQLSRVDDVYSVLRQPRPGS
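Assay system: SCP-1 catalytic fragment, aa 76-261 | Buffer or medium: Tris acetate buffer pH 5.5 with MgCl2 and Tween-20 | Compound: One concentration, 20 µM, with 1.0% DMSO | Also added: Phospho 17-mer peptide substrate | Signal: Absorbance at 630 nm | Incubation: 45 min enzyme reaction at room temperature | Measure: % inhibition of SCP-1 phosphate liberation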
HKDC1 inhibitor = HKDC1 hexokinase inhibitors, primary screen, biochemical, fluorescence, uHTS; recombinant HKDC1, G6PDH/diaphorase resazurin coupled fluorescence; Q2TB90; AID 493160, 2011; 340,000 tested, 0.16% active; inhibition, % at 20 µM;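 active means inhibition above about 35% when tested at 20 µM, limit read from the data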
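Material – in-house recombinant HK5 (HKDC1) enzyme · Quantity – HKDC1 at 5 µg/mL · Buffer or medium – pH 8.0 Tris buffer with 10 mM MgCl2 · Reagent – glucose with 1 mM ATP · Dosing – single 20 µM dose · Times – reaction time 90 min, room temperature, protected from light · Technique – resorufin fluorescence at 613 nm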
LMPTP block = LMPTP phosphatase inhibitors, primary screen, biochemical, fluorescence intensity, uHTS | Low molecular weight phosphotyrosine protein phosphatase (Homo sapiens), P24666 | recombinant LMPTP-A, OMFP fluorogenic substrate | inhibition, % at 20 µM | 360,000 tested, 0.22% active | AID 651560, 2012;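 active means compounds that cut the enzyme signal by at least half of the control window in the single-dose screen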
Target sequence (P24666 whole entry, looked up): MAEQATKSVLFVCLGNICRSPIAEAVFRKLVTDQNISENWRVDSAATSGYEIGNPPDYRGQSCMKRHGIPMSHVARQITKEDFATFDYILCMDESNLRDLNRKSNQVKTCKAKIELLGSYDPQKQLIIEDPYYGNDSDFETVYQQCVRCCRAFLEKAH
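Assay system: LMPTP-A enzyme. Input: 0.625 nM LMPTP-A final. Probe or stimulus: 400 µM OMFP. Compound dosing: single 20 µM dose. Schedule: 50 min dark incubation at room temperature. Detection: fluorescence intensity of OMFP turnover product. Read-out: percent inhibition versus substrate-only and uninhibited controls. Benchmarks: no-enzyme low control, uninhibited high control.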
DNMT1 block = human DNMT1 methyltransferase inhibitors, primary screen, biochemical, molecular beacon, fluorescence, HinP1I cleavage, uHTS. DNA (cytosine-5)-methyltransferase 1 (Homo sapiens), P26358. inhibition (reported as % activation of signal), % at 10 µM. 360,000 tested, 0.83% active. AID 588458, 2011; in the data active means inhibition above about 50%
HKDC1 act conf2 = HKDC1 hexokinase activators, confirmation, biochemical, single concentration. inhibition, % at 20 µM. shares compounds with HKDC1 inhibitor. recombinant HKDC1, G6PDH/diaphorase resazurin fluorescence; stronger effect = lower value. 740 tested, 14% active;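 active means inhibition at or below a set negative limit, negative inhibition meaning the enzyme was activated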
Numbers stand for hits. A selection: hits, their analogues and other compounds. The true share with any hit is near 1.8%.

OC(Cc1ccccc1Br)c1ncc(-c2ccc(Cl)cc2)[nH]1 (centres undefined) was read as STEP inh inactive, SUMO1-SIM PPI inactive, LMPTP block inactive and DNMT1 block inactive.
CC1(C(=O)Nc2ccc3c(c2)OCCO3)CN(S(C)(=O)=O)CC(=O)N1Cc1cccs1 (centres undefined) was read as SUMO1-SIM PPI inactive and LMPTP block inactive.
`COCC(=O)N1C[C@@H](C)[C@@H](OC)CN(C)C(=O)c2ccc(NC(=O)c3cnccn3)cc2OC[C@H]1C` gave SUMO1-SIM PPI inactive and LMPTP block inactive.
`O=C(O)CCNc1cc(N2CCN(C(=O)c3ccco3)CC2)c2noc3c2c1C(=O)c1ccccc1-3` gave STEP inh 41, SUMO1-SIM PPI 50, Scp1 inh 81, HKDC1 inhibitor 39, LMPTP block inactive, DNMT1 block 106 and HKDC1 act conf2 inactive.
Screening CCOC(=O)C1=C(C)N=c2s/c(=C\c3ccc(OCC(=O)O)cc3)c(=O)n2C1c1ccccc1 (centres undefined) returned STEP inh inactive, SUMO1-SIM PPI inactive, Scp1 inh inactive, HKDC1 inhibitor inactive, LMPTP block inactive and DNMT1 block inactive.
For O=C(CSc1nnc(CCCN2C(=O)c3cccc4cccc(c34)C2=O)n1-c1ccccc1)N1CCCCC1 the results were STEP inh inactive, SUMO1-SIM PPI inactive, Scp1 inh inactive, HKDC1 inhibitor 37, LMPTP block inactive, DNMT1 block inactive and HKDC1 act conf2 inactive.
Cc1cc(C(=O)COC(=O)c2cc(O)c3ccccc3c2O)c(C)n1CC1CCCO1 (centres undefined) was read as STEP inh inactive, SUMO1-SIM PPI inactive, Scp1 inh 74, HKDC1 inhibitor 47, LMPTP block inactive, DNMT1 block inactive and HKDC1 act conf2 inactive.
`COc1ccc(-n2c(-c3ccccc3)nnc2-c2ccc(Cl)cc2)cc1` gave STEP inh inactive, SUMO1-SIM PPI inactive, Scp1 inh inactive, HKDC1 inhibitor inactive, LMPTP block inactive and DNMT1 block inactive.
For COc1ccc(Cn2c(C)nc3c(c(=O)c4ccccc4n3C)c2=O)cc1 the results were STEP inh inactive, SUMO1-SIM PPI inactive, Scp1 inh inactive, HKDC1 inhibitor inactive, LMPTP block inactive and DNMT1 block inactive.
`CC(=NNC(=S)N1CC2CCC(CC2)C1)c1ccncn1` gave STEP inh inactive, SUMO1-SIM PPI inactive, Scp1 inh inactive, HKDC1 inhibitor inactive, LMPTP block inactive, DNMT1 block inactive and HKDC1 act conf2 -61.
`CCn1nnnc1SCC(=O)Nc1nc(C)c(C)s1` gave STEP inh inactive, SUMO1-SIM PPI inactive, Scp1 inh inactive, HKDC1 inhibitor inactive, LMPTP block inactive and DNMT1 block inactive.
Screening O=C(CSc1n[nH]c(=O)[nH]c1=O)Nc1ccc2c(c1)C(=O)c1ccccc1C2=O returned STEP inh 88.1, SUMO1-SIM PPI 95.6, Scp1 inh 81.7, HKDC1 inhibitor 52.3, LMPTP block 68.7, DNMT1 block inactive and HKDC1 act conf2 inactive.
`O=C(O)c1cc(Cl)n[nH]c1=O` gave STEP inh inactive, SUMO1-SIM PPI inactive, LMPTP block inactive and DNMT1 block inactive.
